Screening results from PubChem BioAssay.
miR-122 sensor: miR-122 inhibition in Huh7 cells. hit rate 0.3% among 340,000. activation (reporter increase), % at 12.5 µM. Huh7 miR-122 Renilla luciferase sensor, 48 h; neutral wells = 0, positive control = 100;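 active = mean replicate activation score at least 90 and every replicate individually at or above 90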;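 note: higher luciferase means less miR-122 activity so hits act as miR-122 inhibitors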
CAL PDZ FP-1: CAL PDZ (human) peptide binding inhibition; Q9HD26; AID 602252; purified CAL PDZ, TMR-peptide fluorescence polarization, 1 h; hit rate 0.92% among 300,000; inhibition, % at 24.9 µM;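 active = mean inhibition of at least 30% with at least half of replicates also reaching 30%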;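 note: 0% = DMSO neutral control and 100% = excess unlabeled competitor peptide PRC23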
CAL PDZ FP-2: human CAL PDZ-peptide interaction inhibition; purified CAL PDZ, TMR-peptide fluorescence polarization, 1 h; Q9HD26; hit rate 0.02% among 330,000; AID 504414; inhibition, % at 20 µM;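 active = highest replicate inhibition of at least 40%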;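 note: plate controls were DMSO neutral control wells for no effect and unlabeled competitor peptide control wells for full effect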
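Material: tagged CAL PDZ protein CerCALP, purified; buffer or medium: sodium phosphate/NaCl buffer pH 7.4 with TCEP, IgG, Thesit; also added: fluorescent TMR peptide probe; schedule: 1 h incubation at room temperature before polarization reading; technique: fluorescence polarization from S- and P-plane intensities, G-factor corrected; control set: unlabelled peptide and DMSO controls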
ARNT TACC3 PPI: ARNT/TACC3 interaction disruption. Q9Y6A5. AlphaScreen His-ARNT PAS-B/GST-TACC3 binding, luminescence; TACC3 fragment carries E629A point mutation. inhibition, % at 9.99 µM. hit rate 0.66% among 390,000. AID 623870;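 active = mean inhibition of replicates at least 50% and at least half of replicates each reaching 50%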;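 note: 0% = complete ARNT plus TACC3 wells and 100% = ARNT alone without TACC3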
F508del corr: CFTR F508del correction in bronchial cells | CFBE cells, YFP halide quenching; stimulated with forskolin plus potentiator P3; % fluorescence drop versus neutral controls | activity (quench increase), % at 7.58 µM | AID 720511 | hit rate 0.36% among 350,000;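 active = mean added fluorescence quench of at least 8% versus neutral control, with both replicates also reaching 8%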;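 note: cells transiently co-express mutant CFTR-F508del with the halide-sensitive YFP; corrector assay measuring rescue of mutant channel to the surface after 24 h compound exposure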
PGC1a acetyl inh: PGC1a acetylation modulation, inhibitor mode. U2OS PGC1a acetylation, AlphaScreen anti-acetyl-lysine; with virally co-expressed GCN5 acetyltransferase. inhibition, % at 15.6 µM. hit rate 0.17% among 350,000. AID 651687;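 active = every replicate shows inhibition of at least 40%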;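 note: 0% = neutral control wells and 100% = positive control wells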
* hit, by the source's call; ! = not active in a repeat; [ ] = remark or other dose. Rows were chosen to be rich in hits. Some 1.7% of all compounds tested hit in one or more screens of this group.

How did C=CC[C@H]1Cc2c(cccc2[N+](=O)[O-])[C@H](CC=C)N1 do in these assays?
miR-122 sensor: -2; CAL PDZ FP-1: 39*; CAL PDZ FP-2: -1; ARNT TACC3 PPI: -16; F508del corr: 1; PGC1a acetyl inh: 0

How did CCN(C(=O)c1ccc2c(SCC(=O)O)c3c(nc2c1)CCC3)c1cc(Cl)ccc1OC do in these assays?
miR-122 sensor: 4; CAL PDZ FP-1: 101*; CAL PDZ FP-2: 0; ARNT TACC3 PPI: -1; F508del corr: -5; PGC1a acetyl inh: 5

What do the screens show for `O=C(Nc1cccc(F)c1)N1CCCCN2[C@H](C1)[C@H](c1ccc(C#Cc3ccccc3)cc1)[C@@H]2CO`?
miR-122 sensor: 6[16.7 µM]; ARNT TACC3 PPI: -11; F508del corr: 5; PGC1a acetyl inh: 1

Results for CCOC(=O)C1=CN(Cc2cccc(I)c2)S(=O)(=O)N(C)C1C (stereo unspecified) ?
CAL PDZ FP-1: -2; CAL PDZ FP-2: 0; ARNT TACC3 PPI: -1; F508del corr: 12*

Results for Cc1[nH]c2ccccc2c1C(=O)/C=C\c1ccccc1Cl ?
CAL PDZ FP-1: -1; CAL PDZ FP-2: -3; ARNT TACC3 PPI: -7

What do the screens show for `Clc1ccc(OCCCc2nc(-c3cccnc3)no2)c(Cl)c1`?
miR-122 sensor: -6; CAL PDZ FP-1: -2; CAL PDZ FP-2: -1; ARNT TACC3 PPI: -1; PGC1a acetyl inh: -37

What do the screens show for `CCN(CC(=O)Nc1cccc(OC)c1)CC(=O)Nc1ccc(C)cc1Cl`?
CAL PDZ FP-1: 66*; ARNT TACC3 PPI: -2; F508del corr: -1; PGC1a acetyl inh: 2

What do the screens show for `CN1CCN(C2=CC3=CC(=C(C#N)C#N)CCC3CC2)CC1` (stereo unspecified)?
CAL PDZ FP-1: -4; CAL PDZ FP-2: 0; ARNT TACC3 PPI: -1

Results for COc1ccccc1NC(=O)CSc1ccc2nnc(-c3ccccn3)n2n1 ?
miR-122 sensor: 0; CAL PDZ FP-2: -1; ARNT TACC3 PPI: 19; F508del corr: -1; PGC1a acetyl inh: 5

How did CC(=NCc1ccco1)c1c(C)[nH]n(-c2nc3ccccc3s2)c1=O do in these assays?
CAL PDZ FP-2: -3; ARNT TACC3 PPI: 2

What do the screens show for `O=C(N[C@H]1CC[C@H](CCn2cc(Cc3ccccc3)nn2)O[C@@H]1CO)c1cnccn1`?
F508del corr: 0; PGC1a acetyl inh: 1

How did O=S(=O)(c1ccccc1)N1CCN(CCc2ccccc2)CC1 do in these assays?
miR-122 sensor: -5; CAL PDZ FP-1: 69*; CAL PDZ FP-2: -5; ARNT TACC3 PPI: 26; F508del corr: 3; PGC1a acetyl inh: -5

What do the screens show for `COc1ccccc1C(=O)NC(CCSC)C(=O)NC1CCCCCC1` (stereo unspecified)?
CAL PDZ FP-2: -1; ARNT TACC3 PPI: 1; F508del corr: -3

How did O=S1(=O)Nc2c(ccc3cccnc23)-c2ccccc21 do in these assays?
miR-122 sensor: -18; CAL PDZ FP-1: 1; CAL PDZ FP-2: -1; ARNT TACC3 PPI: 69*; PGC1a acetyl inh: -51

How did C=CC[C@@H](CC(=O)N(CCO)Cc1ccccc1)C(=O)N[C@H](COC(=O)[C@H](CC=C)CC(=O)OC(C)(C)C)Cc1c[nH]c2ccccc12 do in these assays?
CAL PDZ FP-1: -3; CAL PDZ FP-2: 0; ARNT TACC3 PPI: -3; F508del corr: 8.5*

Results for C=CCN1C=CC=C/C1=C1\SC(=S)N(C)C1=O ?
miR-122 sensor: -7; CAL PDZ FP-1: 35*; CAL PDZ FP-2: -1; ARNT TACC3 PPI: -1; F508del corr: -2; PGC1a acetyl inh: -2

How did O=C(CNS(=O)(=O)c1cccc(Br)c1)NCCCc1ccccc1 do in these assays?
CAL PDZ FP-1: 44*; CAL PDZ FP-2: -1; ARNT TACC3 PPI: 7; F508del corr: 3

What do the screens show for `CCN1[C@@H]2c3ccc(-c4cccc(C(=O)N(C)C)c4)c(=O)n3C[C@@H]2[C@@H](CO)[C@@H]1C(=O)OC`?
miR-122 sensor: 17[16.7 µM]; ARNT TACC3 PPI: 13; F508del corr: 1

What do the screens show for `Cc1ccc(CS(=O)Cc2ccc(C(=O)NCC(C)c3ccccc3)o2)cc1` (stereo unspecified)?
miR-122 sensor: -2; CAL PDZ FP-1: 82*; CAL PDZ FP-2: -1; ARNT TACC3 PPI: -3; F508del corr: 3; PGC1a acetyl inh: 1

Results for O=C(N[C@@H]1CC[C@H](CC(=O)N2CCC(Cc3ccccc3)CC2)O[C@@H]1CO)c1cnccn1 ?
ARNT TACC3 PPI: 2; F508del corr: 2; PGC1a acetyl inh: -2

What do the screens show for `COc1cc(NC(=O)c2ccc3c(SCC(=O)O)c4c(nc3c2)CCC4)cc(OC)c1OC`?
miR-122 sensor: 7; CAL PDZ FP-1: -4; CAL PDZ FP-2: -4; ARNT TACC3 PPI: -16; F508del corr: -3; PGC1a acetyl inh: -4

What do the screens show for `CN1CCC(N2CCN(C3CN(CCc4ccccc4)S(=O)(=O)C3)CC2)CC1` (stereo unspecified)?
miR-122 sensor: 1; F508del corr: 4; PGC1a acetyl inh: 16

How did C=CCn1c(NC(=O)c2ccco2)nc2ccccc21 do in these assays?
miR-122 sensor: 17; CAL PDZ FP-1: 94*; CAL PDZ FP-2: 61*; ARNT TACC3 PPI: 0; F508del corr: 0

Results for CC(C)NC(=O)Nc1cccc2c1O[C@H](CN(C)Cc1ccc(Oc3ccccc3)cc1)[C@@H](C)CN([C@@H](C)CO)C2=O ?
miR-122 sensor: 10[16.7 µM]; ARNT TACC3 PPI: active; F508del corr: 0; PGC1a acetyl inh: -25

How did Cc1ccccc1S(=O)(=O)N1C[C@@H]2N[C@H](C1)C2c1ccc(-c2cccc(C#N)c2)cc1 (stereo partly specified) do in these assays?
F508del corr: 8.4*!; PGC1a acetyl inh: 6

How did Cc1cc(F)ccc1NC(=O)c1cc(S(=O)(=O)N2CCCC2)cn1C do in these assays?
miR-122 sensor: -2; CAL PDZ FP-1: 69*; CAL PDZ FP-2: 0; ARNT TACC3 PPI: -4; F508del corr: -2; PGC1a acetyl inh: -1

What do the screens show for `Cc1ccc(S(=O)(=O)Nc2ccc(NC(=O)Nc3cccc(C(F)(F)F)c3)cc2)cc1`?
CAL PDZ FP-1: 74*; CAL PDZ FP-2: -2; ARNT TACC3 PPI: 3

What do the screens show for `CCOC(=O)/C=C1\SCC(=O)N1Cc1nnc(-c2ccccc2Br)o1`?
miR-122 sensor: 0; CAL PDZ FP-1: 60*; CAL PDZ FP-2: -2; ARNT TACC3 PPI: 1; PGC1a acetyl inh: -3

Results for Cc1ccccc1OCc1nc2ccccc2c(=O)n1/N=C/c1c[nH]c2ccccc12 ?
miR-122 sensor: -1; CAL PDZ FP-1: -7; CAL PDZ FP-2: -2; ARNT TACC3 PPI: 0; F508del corr: 4
